Measurements from different studies.
MTNR1A: Melatonin receptor type 1A (MTNR1A, Homo sapiens, UniProt P48039)
CDC42BPG: Serine/threonine-protein kinase MRCK gamma (CDC42BPG, Homo sapiens, UniProt Q6DT37)
BRWD3: BRWD3 (Homo sapiens, UniProt Q6RI45)
Trypanothione synthetase: Trypanothione synthetase (Trypanosoma cruzi, UniProt Q9GT49)
murC: UDP-N-acetylmuramate--L-alanine ligase (murC, Escherichia coli K-12, UniProt P17952)
Grm1: Metabotropic glutamate receptor 1 (Grm1, Rattus norvegicus, UniProt P23385)
HTR2C: 5-hydroxytryptamine receptor 2C (HTR2C, Homo sapiens, UniProt P28335)
BMP2K: BMP-2-inducible protein kinase (BMP2K, Homo sapiens, UniProt Q9NSY1)

The Emax of `COc1ccc2c(c1)C(CNC(N)=O)Cc1ccccc1C2` (stereo not shown) is reported as 8% (MTNR1A; GTPγS binding, agonist, radiometric; cell membranes).
`FC(F)(F)Oc1cccc(-c2cnc3ccc(-c4ccncc4)nn23)c1` gave a remaining binding of 18% (CDC42BPG; cell-free assay, competition with immobilised ligand; 5 µM).
For `O=C(O)C(=O)Cc1ccccc1`, the Km was 760 µM (Macrophage migration inhibitory factor (MIF, Homo sapiens, UniProt P14174); enzyme activity, substrate).
`Cc1ccc(C(=O)Nc2ccc(CN3CCN(C)CC3)c(C(F)(F)F)c2)cc1C#Cc1cnc2cccnn12` gave a remaining signal of 100% (CDC42BPG; cell-free assay; 23.5 nM).
With `COc1cc2c(CCNC(C)=O)c[nH]c2cc1I` the Emax was 101% (MTNR1A; β-arrestin recruitment, agonist; CHO-K1; 90 min).
The ΔTm of `CC(CCC(=O)NCC(=O)O)C1CCC2C3CCC4CC(O)CCC4(C)C3CC(O)C12C` (stereo not shown) is reported as 9.2 °C (Serine hydroxymethyltransferase, cytosolic (SHMT1, Homo sapiens, UniProt P34896); thermal stability; 50 µM).
`Cc1cc2c(cc1N1C(=O)c3cccc4c(Cl)ccc(c34)C1=O)n(C)c(=O)n2C` has a ΔTm of -0.5 °C (BRWD3; thermal stability, DSF; 10 µM).
`CCN(Cc1ccccc1C(F)(F)F)C(=O)C1CCN(S(=O)(=O)c2ccc3[nH]ncc3c2)CC1` gave an inhibition of 11% (B2 bradykinin receptor (BDKRB2, Homo sapiens, UniProt P30411); ligand displacement, radioligand; 10 µM).
`Cc1cnc(Nc2ccc(OCCN3CCCC3)cc2)nc1Nc1cccc(S(=O)(=O)NC(C)(C)C)c1` has a ΔTm of 0.58 °C (BRWD3; thermal stability, DSF; 10 µM).
For `O=C(CN1C(=O)Cc2c([nH]c3ccc(Br)cc23)-c2ccc(Cl)cc21)N1CCCCC1`, the inhibition was 7.1% (Trypanothione synthetase; enzyme activity, inhibitor, absorbance; 30 µM).
With `O=C(Nc1ccc(C=NNS(=O)(=O)c2ccc3ccccc3c2)cc1)c1ccccc1` the remaining activity was 97% (murC; enzyme activity, inhibitor, absorbance; 100 µM).
`Cc1cccnc1C(=O)Nc1ccc(N2C(=O)c3cccc(Cl)c3C2=O)c(Cl)c1` gave an Emax of 118% (Grm1; calcium signal, positive allosteric modulator; T-REx-293).
`CCc1ccc2scc(CCNC(C)=O)c2c1` gave an Emax of 75% (MTNR1A; cAMP, agonist, TR-FRET; CHO-K1; 20 min).
The inhibition of `O=C(c1ccc(Cl)cc1)N(Cc1ccccc1)C1CCCCC1` is reported as -5.5% (HTR2C; ligand displacement, radioligand; 10 µM).
For `Nc1ncnc2occ(-c3ccc(NC(=O)Nc4cc(C(F)(F)F)ccc4F)cc3)c12`, the remaining signal was 0.75% (Receptor-type tyrosine-protein kinase FLT3 (FLT3, Homo sapiens, UniProt P36888, N841I); cell-free assay, inhibitor; 20 µM).
With `COc1cc(NC(C)=O)c(Cl)cc1C(=O)Nc1nccs1` the inhibition was 48.8% (HTR2C; ligand displacement, radioligand; 10 µM).
`O=C(NCCCNc1nc(Nc2cccc(NC(=O)N3CCCC3)c2)ncc1I)c1cccs1` has a remaining activity of 1% (BMP2K; enzyme activity, inhibitor, radiometric; 1 µM).
With `COc1cc(I)c2[nH]cc(CCNC(C)=O)c2c1` the Emax was 95% (MTNR1A; β-arrestin recruitment, agonist; CHO-K1; 90 min).
`NS(=O)(=O)c1ccc(CNc2nc(Nc3cccc(NC(=O)N4CCCC4)c3)ncc2C2CC2)cc1` has a remaining activity of 64% (BMP2K; enzyme activity, inhibitor, radiometric; 1 µM).
`O=C(Nc1ccc(C=NNS(=O)(=O)c2ccc3ccccc3c2)cc1)c1ccccc1Br` has a remaining activity of 41% (murC; enzyme activity, inhibitor, absorbance; 100 µM).
`CN1CCN(CCNC(=O)CN2C(=O)Cc3c([nH]c4ccc(Br)cc34)-c3ccc(Cl)cc32)CC1` has an inhibition of 16.8% (Trypanothione synthetase; enzyme activity, inhibitor, absorbance; 30 µM).
The ΔTm of `C[S+]([O-])c1ccc(-c2nc(-c3ccncc3)c(-c3ccc(F)cc3)[nH]2)cc1` (stereo not shown) is reported as 0.55 °C (BRWD3; thermal stability, DSF; 10 µM).
`Cc1nn(CC(F)(F)F)cc1Nc1ncc(C2CC2)c(NCCc2c[nH]cn2)n1` has a remaining activity of 96% (BMP2K; enzyme activity, inhibitor, radiometric; 1 µM).
The remaining activity of `O=[N+]([O-])c1cccc(COc2ccccc2C=NNS(=O)(=O)c2ccc3ccccc3c2)c1` is reported as 65% (murC; enzyme activity, inhibitor, absorbance; 50 µM).
The remaining activity of `O=C(Nc1cccc(Nc2ncc(Br)c(NCCc3cnc[nH]3)n2)c1)N1CCCC1` is reported as 2% (BMP2K; enzyme activity, inhibitor, radiometric; 1 µM).
`O=C(CN1C(=O)Cc2c([nH]c3ccc(Br)cc23)-c2ccc(Cl)cc21)NC1=NCCS1` gave an inhibition of 16% (Trypanothione synthetase; enzyme activity, inhibitor, absorbance; 30 µM).
With `O=C(Nc1ccc(C=NNS(=O)(=O)c2ccc3ccccc3c2)cc1)c1cc([N+](=O)[O-])cc([N+](=O)[O-])c1` the remaining activity was 72% (murC; enzyme activity, inhibitor, absorbance; 100 µM).
For `c1cc(CN2CCOCC2)cc(Nc2ncc(C3CC3)c(NCCc3c[nH]cn3)n2)c1`, the remaining activity was 18% (BMP2K; enzyme activity, inhibitor, radiometric; 1 µM).
The Emax of `COc1cc2c(CCNC(C)=O)c(I)[nH]c2cc1[N+](=O)[O-]` is reported as 72% (MTNR1A; GTPγS binding, agonist, radiometric; cell membranes).
`Cc1nn(CC(F)(F)F)cc1Nc1ncc(C2CC2)c(NCCCNC(=O)C2CCC2)n1` has a remaining activity of 73% (BMP2K; enzyme activity, inhibitor, radiometric; 1 µM).
For `CCCOc1ccc(OC)c(F)c1C(=O)c1ccc(C(=O)N[C@@H]2CNC[C@H]2NC(=O)c2ccc3[nH]ncc3c2)cc1`, the remaining activity was 3% (Rho-associated protein kinase 2 (ROCK2, Homo sapiens, UniProt O75116); enzyme activity, inhibitor; 10 µM).
`CNC(=O)CN1C(=O)Cc2c([nH]c3ccc(Br)cc23)-c2ccc(Cl)cc21` gave an inhibition of 22.8% (Trypanothione synthetase; enzyme activity, inhibitor, absorbance; 30 µM).
`O=C(Nc1ccc(N2C(=O)c3ccccc3C2=O)c(Cl)c1)c1ncccc1Cl` gave an Emax of 77% (Grm1; calcium signal, positive allosteric modulator; T-REx-293).
The Emax of `COc1ccc2[nH]cc(CCNC(C)=O)c2c1I` is reported as 91% (MTNR1A; β-arrestin recruitment, agonist; CHO-K1; 90 min).
For `O=C(Cc1ccc2c(c1)OCO2)Oc1ccccc1C=NNS(=O)(=O)c1ccc2ccccc2c1`, the remaining activity was 57% (murC; enzyme activity, inhibitor, absorbance; 100 µM).
With `COc1ccc2ncn(CCNC(C)=O)c2c1` the Emax was 53% (MTNR1A; GTPγS binding, agonist, radiometric; cell membranes).
`Cc1nn(CC(F)(F)F)cc1Nc1ncc(Br)c(NCc2ccc(S(N)(=O)=O)cc2)n1` has a remaining activity of 30% (BMP2K; enzyme activity, inhibitor, radiometric; 1 µM).
